Measured values from ChEMBL document CHEMBL5150051, “Identification and Characterization of a Novel Indoleamine 2,3-Dioxygenase 1 Protein Degrader for Glioblastoma” (J Med Chem, 2022).

Molecular target: von Hippel-Lindau disease tumor suppressor/Indoleamine 2,3-dioxygenase 1 (Homo sapiens) (UniProt P14902+P40337)
Test: Protac activity at IDO1/VHL in IFNgamma-stimulated human U87 cells assessed as IDO1 degradation at 10 uM measured after 24 hrs by Western blotting analysis relative to control
Format: cell-based
Outline: (§1)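 U87 GBM cells primed with human IFNγ 50 ng/mL for 24 h, then exposed to PROTAC at 10 μM for 24 h. Lysates run on western blot; IDO1 bands quantified by densitometry and expressed as percent of normalized IDO1 protein level.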

Sequence of von Hippel-Lindau disease tumor suppressor/Indoleamine 2,3-dioxygenase 1 (Homo sapiens) (P14902 whole entry, looked up): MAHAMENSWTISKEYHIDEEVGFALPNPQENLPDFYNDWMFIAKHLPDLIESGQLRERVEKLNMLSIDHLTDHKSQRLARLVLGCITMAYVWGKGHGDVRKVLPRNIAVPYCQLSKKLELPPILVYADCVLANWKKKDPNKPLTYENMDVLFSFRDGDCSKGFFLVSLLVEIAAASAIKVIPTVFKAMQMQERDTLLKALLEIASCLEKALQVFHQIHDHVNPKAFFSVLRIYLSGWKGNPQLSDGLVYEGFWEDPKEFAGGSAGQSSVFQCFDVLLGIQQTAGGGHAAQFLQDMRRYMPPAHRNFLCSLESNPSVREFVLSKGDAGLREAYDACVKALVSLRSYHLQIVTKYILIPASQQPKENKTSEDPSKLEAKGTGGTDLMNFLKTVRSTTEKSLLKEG
Sequence of von Hippel-Lindau disease tumor suppressor/Indoleamine 2,3-dioxygenase 1 (Homo sapiens) (P40337 whole entry, looked up): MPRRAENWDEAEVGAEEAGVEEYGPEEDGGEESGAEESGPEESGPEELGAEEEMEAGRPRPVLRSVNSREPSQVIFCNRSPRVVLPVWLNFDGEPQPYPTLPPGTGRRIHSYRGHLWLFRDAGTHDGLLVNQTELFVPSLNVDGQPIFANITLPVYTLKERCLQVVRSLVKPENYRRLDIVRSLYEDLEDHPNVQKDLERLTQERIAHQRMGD

Activity [%]	Compound
0	Cc1ncsc1-c1ccc(CNC(=O)[C@@H]2C[C@@H](O)CN2C(=O)[C@@H](NC(=O)C2(F)CC2)C(C)(C)C)c(OCCOCCOCCOCCOc2ccc(NC(=O)[C@H](C)[C@H]3CC[C@@H](c4ccnc5ccc(F)cc54)CC3)cc2)c1
0	Cc1ncsc1-c1ccc(CNC(=O)[C@@H]2C[C@@H](O)CN2C(=O)[C@@H](NCCOCCOCCOc2cc(NC(=O)[C@H](C)[C@H]3CC[C@@H](c4ccnc5ccc(F)cc54)CC3)ccc2Cl)C(C)(C)C)cc1
3	Cc1ncsc1-c1ccc(CNC(=O)[C@H]2C[C@H](O)CN2C(=O)[C@H](NCCCCCCCCCOc2cc(NC(=O)[C@H](C)[C@H]3CC[C@@H](c4ccnc5ccc(F)cc54)CC3)ccc2Cl)C(C)(C)C)cc1
0	Cc1ncsc1-c1ccc(CNC(=O)[C@@H]2C[C@@H](O)CN2C(=O)[C@@H](NC(=O)C2(F)CC2)C(C)(C)C)c(OCCOCCCN2CCC(Oc3ccc(NC(=O)[C@H](C)[C@H]4CC[C@@H](c5ccnc6ccc(F)cc65)CC4)cc3)CC2)c1
0	Cc1ncsc1-c1ccc(CNC(=O)[C@@H]2C[C@@H](O)CN2C(=O)[C@@H](NCCOCCOc2ccc(NC(=O)[C@H](C)[C@H]3CC[C@@H](c4ccnc5ccc(F)cc54)CC3)cc2)C(C)(C)C)cc1
0	Cc1ncsc1-c1ccc(CNC(=O)[C@@H]2C[C@@H](O)CN2C(=O)[C@@H](NCCOCCOCCOCCOCCOc2ccc(NC(=O)[C@H](C)[C@H]3CC[C@@H](c4ccnc5ccc(F)cc54)CC3)cc2)C(C)(C)C)cc1
0	Cc1ncsc1-c1ccc(CNC(=O)[C@@H]2C[C@@H](O)CN2C(=O)[C@@H](NCCOCCOCCOCCOCCOCCOc2cc(NC(=O)[C@H](C)[C@H]3CC[C@@H](c4ccnc5ccc(F)cc54)CC3)ccc2Cl)C(C)(C)C)cc1
0	Cc1ncsc1-c1ccc(CNC(=O)[C@H]2C[C@H](O)CN2C(=O)[C@H](NCCCOc2cc(NC(=O)[C@H](C)[C@H]3CC[C@@H](c4ccnc5ccc(F)cc54)CC3)ccc2Cl)C(C)(C)C)cc1
67	Cc1ncsc1-c1ccc(CNC(=O)[C@@H]2C[C@@H](O)CN2C(=O)[C@@H](NCCOCCOCCC(=O)N2CCC(Oc3ccc(NC(=O)[C@H](C)[C@H]4CC[C@@H](c5ccnc6ccc(F)cc65)CC4)cc3)CC2)C(C)(C)C)cc1
0	Cc1ncsc1-c1ccc(CNC(=O)[C@@H]2C[C@@H](O)CN2C(=O)[C@@H](NC(=O)C2(F)CC2)C(C)(C)C)c(OCCOCCOCCOCCOc2cc(NC(=O)[C@H](C)[C@H]3CC[C@@H](c4ccnc5ccc(F)cc54)CC3)ccc2Cl)c1

Further lines, the molecule ahead of its results:

Compound	Activity [%]
Cc1ncsc1-c1ccc(CNC(=O)[C@@H]2C[C@@H](O)CN2C(=O)[C@@H](NCCCCCCCOc2ccc(NC(=O)[C@H](C)[C@H]3CC[C@@H](c4ccnc5ccc(F)cc54)CC3)cc2)C(C)(C)C)cc1	0
Cc1ncsc1-c1ccc(CNC(=O)[C@@H]2C[C@@H](O)CN2C(=O)[C@@H](NCCOCCOc2cc(NC(=O)[C@H](C)[C@H]3CC[C@@H](c4ccnc5ccc(F)cc54)CC3)ccc2Cl)C(C)(C)C)cc1	0
Cc1ncsc1-c1ccc(CNC(=O)[C@@H]2C[C@@H](O)CN2C(=O)[C@@H](NC(=O)C2(F)CC2)C(C)(C)C)c(OCCOCCOCCC(=O)N2CCC(Oc3ccc(NC(=O)[C@H](C)[C@H]4CC[C@@H](c5ccnc6ccc(F)cc65)CC4)cc3)CC2)c1	3
Cc1ncsc1-c1ccc(CNC(=O)[C@@H]2C[C@@H](O)CN2C(=O)[C@@H](NCCOCCOCCOCCOc2cc(NC(=O)[C@H](C)[C@H]3CC[C@@H](c4ccnc5ccc(F)cc54)CC3)ccc2Cl)C(C)(C)C)cc1	0
Cc1ncsc1-c1ccc(CNC(=O)[C@@H]2C[C@@H](O)CN2C(=O)[C@@H](NC(=O)C2(F)CC2)C(C)(C)C)c(OCCCCOc2ccc(NC(=O)[C@H](C)[C@H]3CC[C@@H](c4ccnc5ccc(F)cc54)CC3)cc2)c1	10
Cc1ncsc1-c1ccc(CNC(=O)[C@@H]2C[C@@H](O)CN2C(=O)[C@@H](NCCOCCOCCOc2ccc(NC(=O)[C@H](C)[C@H]3CC[C@@H](c4ccnc5ccc(F)cc54)CC3)cc2)C(C)(C)C)cc1	0
Cc1ncsc1-c1ccc(CNC(=O)[C@@H]2C[C@@H](O)CN2C(=O)[C@@H](NC(=O)C2(F)CC2)C(C)(C)C)c(OCCOCCOc2cc(NC(=O)[C@H](C)[C@H]3CC[C@@H](c4ccnc5ccc(F)cc54)CC3)ccc2Cl)c1	23
Cc1ncsc1-c1ccc(CNC(=O)[C@@H]2C[C@@H](O)CN2C(=O)[C@@H](NC(=O)C2(F)CC2)C(C)(C)C)c(OCCOCCC(=O)N2CC(Oc3ccc(NC(=O)[C@H](C)[C@H]4CC[C@@H](c5ccnc6ccc(F)cc65)CC4)cc3)C2)c1	20
Cc1ncsc1-c1ccc(CNC(=O)[C@@H]2C[C@@H](O)CN2C(=O)[C@@H](NC(=O)C2(F)CC2)C(C)(C)C)c(OCCOCCOc2ccc(NC(=O)[C@H](C)[C@H]3CC[C@@H](c4ccnc5ccc(F)cc54)CC3)cc2)c1	39
Cc1ncsc1-c1ccc(CNC(=O)[C@@H]2C[C@@H](O)CN2C(=O)[C@@H](NC(=O)C2(F)CC2)C(C)(C)C)c(OCCOCCOCCOCCOCCOCCOc2ccc(NC(=O)[C@H](C)[C@H]3CC[C@@H](c4ccnc5ccc(F)cc54)CC3)cc2)c1	27
Cc1ncsc1-c1ccc(CNC(=O)[C@@H]2C[C@@H](O)CN2C(=O)[C@@H](NC(=O)C2(F)CC2)C(C)(C)C)c(OCCCCCCCCCOc2cc(NC(=O)[C@H](C)[C@H]3CC[C@@H](c4ccnc5ccc(F)cc54)CC3)ccc2Cl)c1	90
Cc1ncsc1-c1ccc(CNC(=O)[C@@H]2C[C@@H](O)CN2C(=O)[C@@H](NCCCCOc2ccc(NC(=O)[C@H](C)[C@H]3CC[C@@H](c4ccnc5ccc(F)cc54)CC3)cc2)C(C)(C)C)cc1	0
Cc1ncsc1-c1ccc(CNC(=O)[C@@H]2C[C@@H](O)CN2C(=O)[C@@H](NC(=O)C2(F)CC2)C(C)(C)C)c(OCCCCCCCOc2ccc(NC(=O)[C@H](C)[C@H]3CC[C@@H](c4ccnc5ccc(F)cc54)CC3)cc2)c1	41
Cc1ncsc1-c1ccc(CNC(=O)[C@@H]2C[C@@H](O)CN2C(=O)[C@@H](NC(=O)C2(F)CC2)C(C)(C)C)c(OCCOCCOCCOCCOCCOc2cc(NC(=O)[C@H](C)[C@H]3CC[C@@H](c4ccnc5ccc(F)cc54)CC3)ccc2Cl)c1	0
Cc1ncsc1-c1ccc(CNC(=O)[C@@H]2C[C@@H](O)CN2C(=O)[C@@H](NC(=O)C2(F)CC2)C(C)(C)C)c(OCCCOc2cc(NC(=O)[C@H](C)[C@H]3CC[C@@H](c4ccnc5ccc(F)cc54)CC3)ccc2Cl)c1	0
Cc1ncsc1-c1ccc(CNC(=O)[C@@H]2C[C@@H](O)CN2C(=O)[C@@H](NCCOCCOCCOCCOCCOCCOc2cccc(NC(=O)[C@H](C)[C@H]3CC[C@@H](c4ccnc5ccc(F)cc54)CC3)c2)C(C)(C)C)cc1	0
Cc1ncsc1-c1ccc(CNC(=O)[C@@H]2C[C@@H](O)CN2C(=O)[C@@H](NC(=O)C2(F)CC2)C(C)(C)C)c(OCCOCCOCCOCCOCCOc2ccc(NC(=O)[C@H](C)[C@H]3CC[C@@H](c4ccnc5ccc(F)cc54)CC3)cc2)c1	0
Cc1ncsc1-c1ccc(CNC(=O)[C@H]2C[C@H](O)CN2C(=O)[C@H](NCCCCCCOc2cc(NC(=O)[C@H](C)[C@H]3CC[C@@H](c4ccnc5ccc(F)cc54)CC3)ccc2Cl)C(C)(C)C)cc1	21
Cc1ncsc1-c1ccc(CNC(=O)[C@@H]2C[C@@H](O)CN2C(=O)[C@@H](NC(=O)C2(F)CC2)C(C)(C)C)c(OCCOCCOCCCN2CCC(Oc3ccc(NC(=O)[C@H](C)[C@H]4CC[C@@H](c5ccnc6ccc(F)cc65)CC4)cc3)CC2)c1	0
Cc1ncsc1-c1ccc(CNC(=O)[C@@H]2C[C@@H](O)CN2C(=O)[C@@H](NC(=O)C2(F)CC2)C(C)(C)C)c(OCCOCCOCCOc2cc(NC(=O)[C@H](C)[C@H]3CC[C@@H](c4ccnc5ccc(F)cc54)CC3)ccc2Cl)c1	0

Molecular target: Protein cereblon/Indoleamine 2,3-dioxygenase 1 (Homo sapiens, UniProt P14902+Q96SW2)
Sequence (P14902 whole entry, looked up): as the sequence (P14902 whole entry, looked up) above
Sequence (Q96SW2 whole entry, looked up): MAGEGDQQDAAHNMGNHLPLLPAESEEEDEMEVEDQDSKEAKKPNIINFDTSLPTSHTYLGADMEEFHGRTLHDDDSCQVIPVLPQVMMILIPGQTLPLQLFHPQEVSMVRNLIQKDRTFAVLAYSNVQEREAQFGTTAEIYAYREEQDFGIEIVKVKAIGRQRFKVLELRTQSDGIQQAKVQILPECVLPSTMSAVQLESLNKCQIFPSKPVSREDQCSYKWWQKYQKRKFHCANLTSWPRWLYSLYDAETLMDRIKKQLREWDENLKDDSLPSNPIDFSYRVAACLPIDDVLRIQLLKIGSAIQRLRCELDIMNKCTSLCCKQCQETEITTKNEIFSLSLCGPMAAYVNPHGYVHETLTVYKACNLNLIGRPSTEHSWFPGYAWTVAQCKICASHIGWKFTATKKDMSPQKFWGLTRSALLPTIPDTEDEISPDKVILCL
Test: Protac activity at IDO1/CRBN in IFNgamma-stimulated human U87 cells assessed as IDO1 degradation at 10 uM measured after 24 hrs by Western blotting analysis relative to control
Format: cell-based
Outline: as §1

Activity [%]	Compound
86	C[C@@H](C(=O)Nc1ccc(OC2CN(C(=O)CCOCCOc3cccc4c3C(=O)N(C3CCC(=O)NC3=O)C4=O)C2)cc1)[C@H]1CC[C@@H](c2ccnc3ccc(F)cc32)CC1 (some centres not stated)
67	C[C@@H](C(=O)Nc1ccc(Cl)c(OCCCNC(=O)COc2cccc3c2C(=O)N(C2CCC(=O)NC2=O)C3=O)c1)[C@H]1CC[C@@H](c2ccnc3ccc(F)cc32)CC1 (some centres not stated)
86	C[C@@H](C(=O)Nc1ccc(OC2CN(C(=O)CCOCCNC(=O)COc3cccc4c3C(=O)N(C3CCC(=O)NC3=O)C4=O)C2)cc1)[C@H]1CC[C@@H](c2ccnc3ccc(F)cc32)CC1 (some centres not stated)
0	C[C@@H](C(=O)Nc1ccc(OCCCCCCCCCCNC(=O)COc2cccc3c2C(=O)N(C2CCC(=O)NC2=O)C3=O)cc1)[C@H]1CC[C@@H](c2ccnc3ccc(F)cc32)CC1 (some centres not stated)
49	C[C@@H](C(=O)Nc1ccc(Cl)c(OCCCOc2cccc3c2C(=O)N(C2CCC(=O)NC2=O)C3=O)c1)[C@H]1CC[C@@H](c2ccnc3ccc(F)cc32)CC1 (some centres not stated)
0	C[C@@H](C(=O)Nc1ccc(Cl)c(OCCOCCOCCOCCNc2cccc3c2C(=O)N(C2CCC(=O)NC2=O)C3=O)c1)[C@H]1CC[C@@H](c2ccnc3ccc(F)cc32)CC1 (some centres not stated)

The remaining lines, values behind:

Compound	Activity [%]
C[C@@H](C(=O)Nc1ccc(Cl)c(OCCOCCNc2cccc3c2C(=O)N(C2CCC(=O)NC2=O)C3=O)c1)[C@H]1CC[C@@H](c2ccnc3ccc(F)cc32)CC1 (some centres not stated)	66
C[C@@H](C(=O)Nc1ccc(OCCCCCCCCCCNc2cccc3c2C(=O)N(C2CCC(=O)NC2=O)C3=O)cc1)[C@H]1CC[C@@H](c2ccnc3ccc(F)cc32)CC1 (some centres not stated)	0
C[C@@H](C(=O)Nc1ccc(OC2CCN(CCCOCCNC(=O)COc3cccc4c3C(=O)N(C3CCC(=O)NC3=O)C4=O)CC2)cc1)[C@H]1CC[C@@H](c2ccnc3ccc(F)cc32)CC1 (some centres not stated)	66
C[C@@H](C(=O)Nc1ccc(OC2CN(CCCOCCOCCNC(=O)COc3cccc4c3C(=O)N(C3CCC(=O)NC3=O)C4=O)C2)cc1)[C@H]1CC[C@@H](c2ccnc3ccc(F)cc32)CC1 (some centres not stated)	0
C[C@@H](C(=O)Nc1ccc(OCCOCCOCCOCCOc2cccc3c2C(=O)N(C2CCC(=O)NC2=O)C3=O)cc1)[C@H]1CC[C@@H](c2ccnc3ccc(F)cc32)CC1 (some centres not stated)	0
C[C@@H](C(=O)Nc1ccc(OCCCCOc2cccc3c2C(=O)N(C2CCC(=O)NC2=O)C3=O)cc1)[C@H]1CC[C@@H](c2ccnc3ccc(F)cc32)CC1 (some centres not stated)	0
